According to PMC2910240 (Neuroscience letters, 2010):
Where two headings read alike, the source gives them in different places.

Legend:
[1] = molecular target: human cloned 5-HT1A; conditions: cited from earlier work
[2] = molecular target: human cloned 5-HT7 receptor; conditions: cited from earlier work
[3] = molecular target: h5-HT1B (Homo sapiens, UniProt P28222); assay: Competition radioligand binding; conditions: 0.29 nM [3H]GR125743; mean ± S.E.M.
[4] = molecular target: T1, r5-HT2C (Rattus norvegicus, UniProt P08909); assay: Competition radioligand binding; conditions: 0.5 nM [3H]mesulergine; mean ± S.E.M.
T1 sequence (P08909 33-460): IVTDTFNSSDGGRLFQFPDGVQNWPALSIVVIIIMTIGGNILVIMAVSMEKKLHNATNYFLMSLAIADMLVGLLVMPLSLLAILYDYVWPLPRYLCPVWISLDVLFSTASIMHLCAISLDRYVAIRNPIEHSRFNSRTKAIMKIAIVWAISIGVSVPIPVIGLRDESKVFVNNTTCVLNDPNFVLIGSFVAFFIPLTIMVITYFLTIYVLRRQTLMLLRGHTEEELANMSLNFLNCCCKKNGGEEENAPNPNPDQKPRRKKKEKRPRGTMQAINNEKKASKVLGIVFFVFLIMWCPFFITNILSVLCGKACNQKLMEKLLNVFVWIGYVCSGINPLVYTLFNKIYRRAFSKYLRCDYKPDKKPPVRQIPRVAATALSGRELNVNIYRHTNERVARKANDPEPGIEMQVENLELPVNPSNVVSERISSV

[5] = Disposition: plasma and brain concentrations in mice; format: in vivo, mouse; conditions: for Plasma concentration: 30 min
Outline: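 Male 5-HT7−/− and 5-HT7+/+ sibling mice, 10–12 weeks old, got test compound i.p. (10 or 30 mg·kg−1). It was dissolved in ethanol at 10× and diluted in saline just before injection. At 30 min mice were killed by isoflurane overdose; […] and brain were stored at −80 °C. Parent and metabolite were measured in plasma and water brain homogenate (1 g·10 mL−1) by RP-HPLC-UV at 230 nm with internal standard. LLOQ 50 ng·mL−1 or g−1. Ratios on molar basis; 5 mice/group.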

[6] = molecular target: h5-HT2A (Homo sapiens, UniProt P28223); format: binding; conditions: 0.5 nM [3H]ketanserin; mean ± S.E.M.
Sequence of h5-HT2A (P28223 whole entry): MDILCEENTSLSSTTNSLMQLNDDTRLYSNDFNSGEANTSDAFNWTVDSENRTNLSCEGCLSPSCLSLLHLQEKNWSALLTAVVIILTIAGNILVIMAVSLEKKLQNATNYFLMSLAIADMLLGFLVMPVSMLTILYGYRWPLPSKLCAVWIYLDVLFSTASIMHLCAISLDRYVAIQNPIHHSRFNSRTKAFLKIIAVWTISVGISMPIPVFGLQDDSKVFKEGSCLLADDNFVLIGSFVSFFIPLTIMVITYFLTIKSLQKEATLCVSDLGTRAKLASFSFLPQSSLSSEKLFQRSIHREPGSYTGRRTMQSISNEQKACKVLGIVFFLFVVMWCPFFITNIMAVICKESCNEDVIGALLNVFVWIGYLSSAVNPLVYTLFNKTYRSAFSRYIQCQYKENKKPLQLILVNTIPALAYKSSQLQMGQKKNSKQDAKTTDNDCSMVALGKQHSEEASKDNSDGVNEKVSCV

[7] = system: 5-HT7^+/+ mice; assay: Body temperature regulation in 5-HT7+/+ mice; format: in vivo, mouse
[8] = molecular target: T2, h5-HT1A (Homo sapiens, UniProt P08908); assay: Competition radioligand binding
T2 sequence (P08908 1-422): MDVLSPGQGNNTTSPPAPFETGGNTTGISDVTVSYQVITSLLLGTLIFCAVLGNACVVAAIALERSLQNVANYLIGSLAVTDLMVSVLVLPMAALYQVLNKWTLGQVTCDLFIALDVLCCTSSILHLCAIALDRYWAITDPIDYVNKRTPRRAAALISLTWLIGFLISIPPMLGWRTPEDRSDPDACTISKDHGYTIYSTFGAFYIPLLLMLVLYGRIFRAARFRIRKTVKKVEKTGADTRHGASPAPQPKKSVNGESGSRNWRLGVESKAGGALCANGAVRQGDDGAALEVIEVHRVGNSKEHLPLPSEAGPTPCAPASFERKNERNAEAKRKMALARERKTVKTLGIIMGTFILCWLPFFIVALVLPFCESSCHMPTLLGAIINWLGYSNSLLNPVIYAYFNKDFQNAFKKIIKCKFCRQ

[9] = molecular target: h5-ht5A (Homo sapiens, UniProt P47898); assay: Competition radioligand binding; conditions: for Ki: 0.99 nM [3H]LSD, mean ± S.E.M.
Sequence of h5-ht5A (P47898 whole entry): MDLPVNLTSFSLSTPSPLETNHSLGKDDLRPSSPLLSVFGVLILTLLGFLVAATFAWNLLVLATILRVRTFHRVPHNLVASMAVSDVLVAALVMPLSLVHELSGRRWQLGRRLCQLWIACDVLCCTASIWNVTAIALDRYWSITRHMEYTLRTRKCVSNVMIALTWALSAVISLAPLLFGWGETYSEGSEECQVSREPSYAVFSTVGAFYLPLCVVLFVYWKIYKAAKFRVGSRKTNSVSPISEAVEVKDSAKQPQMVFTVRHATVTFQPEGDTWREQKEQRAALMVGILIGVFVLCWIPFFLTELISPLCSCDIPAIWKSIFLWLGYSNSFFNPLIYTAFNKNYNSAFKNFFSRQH

[10] = molecular target: h5-HT2B (Homo sapiens, UniProt P41595); assay: Competition radioligand binding; conditions: 1.0 nM [3H]LSD; mean ± S.E.M.
Sequence of h5-HT2B (P41595 whole entry): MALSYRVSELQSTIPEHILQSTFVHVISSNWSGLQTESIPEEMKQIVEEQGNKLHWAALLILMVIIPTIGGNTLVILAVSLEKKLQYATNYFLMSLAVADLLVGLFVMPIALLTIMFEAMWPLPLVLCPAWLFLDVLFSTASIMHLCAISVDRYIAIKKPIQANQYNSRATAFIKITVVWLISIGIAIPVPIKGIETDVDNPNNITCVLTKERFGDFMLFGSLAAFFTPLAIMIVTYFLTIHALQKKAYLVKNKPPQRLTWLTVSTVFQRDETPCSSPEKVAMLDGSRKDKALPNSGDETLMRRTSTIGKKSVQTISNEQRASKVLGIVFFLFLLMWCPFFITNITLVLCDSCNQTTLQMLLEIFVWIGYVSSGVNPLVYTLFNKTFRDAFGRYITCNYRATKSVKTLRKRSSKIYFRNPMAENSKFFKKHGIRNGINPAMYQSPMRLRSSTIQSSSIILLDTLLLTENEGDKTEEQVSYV

[11] = molecular target: h5-HT7 (Homo sapiens, UniProt P34969); assay: Competition radioligand binding
Sequence of h5-HT7 (P34969 whole entry): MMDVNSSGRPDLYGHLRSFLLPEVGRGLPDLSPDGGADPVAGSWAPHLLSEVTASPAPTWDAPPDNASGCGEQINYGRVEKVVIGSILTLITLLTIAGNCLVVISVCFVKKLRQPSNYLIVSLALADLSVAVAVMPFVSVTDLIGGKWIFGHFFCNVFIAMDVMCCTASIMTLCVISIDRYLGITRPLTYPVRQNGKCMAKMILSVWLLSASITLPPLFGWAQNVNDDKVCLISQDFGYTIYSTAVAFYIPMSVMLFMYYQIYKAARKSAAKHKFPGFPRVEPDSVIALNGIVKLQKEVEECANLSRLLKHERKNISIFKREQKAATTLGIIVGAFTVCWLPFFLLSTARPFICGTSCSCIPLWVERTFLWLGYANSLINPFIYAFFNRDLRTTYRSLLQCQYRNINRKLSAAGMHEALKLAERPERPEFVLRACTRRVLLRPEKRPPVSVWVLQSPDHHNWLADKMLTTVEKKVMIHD

[12] = molecular target: T3, h5-HT3 (Homo sapiens, UniProt P46098); assay: Competition radioligand binding; conditions: for Ki: 0.29 nM [3H]LY278584, mean ± S.E.M.
T3 sequence (P46098 24-478): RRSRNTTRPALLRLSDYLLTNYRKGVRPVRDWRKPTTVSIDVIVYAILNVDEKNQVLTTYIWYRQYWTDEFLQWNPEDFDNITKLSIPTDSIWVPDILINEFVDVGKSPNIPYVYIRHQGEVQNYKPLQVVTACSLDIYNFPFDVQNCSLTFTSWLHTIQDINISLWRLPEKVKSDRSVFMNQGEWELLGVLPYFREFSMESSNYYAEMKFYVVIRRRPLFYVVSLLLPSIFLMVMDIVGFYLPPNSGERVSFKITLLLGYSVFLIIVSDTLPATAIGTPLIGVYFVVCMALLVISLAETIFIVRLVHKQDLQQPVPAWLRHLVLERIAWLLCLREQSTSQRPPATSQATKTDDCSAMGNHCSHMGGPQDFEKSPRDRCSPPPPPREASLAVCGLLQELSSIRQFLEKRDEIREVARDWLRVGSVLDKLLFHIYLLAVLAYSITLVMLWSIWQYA

[13] = molecular target: h5-ht1E (Homo sapiens, UniProt P28566); assay: Competition radioligand binding; conditions: for Ki: 3 nM [3H]5-HT
Sequence of h5-ht1E (P28566 whole entry): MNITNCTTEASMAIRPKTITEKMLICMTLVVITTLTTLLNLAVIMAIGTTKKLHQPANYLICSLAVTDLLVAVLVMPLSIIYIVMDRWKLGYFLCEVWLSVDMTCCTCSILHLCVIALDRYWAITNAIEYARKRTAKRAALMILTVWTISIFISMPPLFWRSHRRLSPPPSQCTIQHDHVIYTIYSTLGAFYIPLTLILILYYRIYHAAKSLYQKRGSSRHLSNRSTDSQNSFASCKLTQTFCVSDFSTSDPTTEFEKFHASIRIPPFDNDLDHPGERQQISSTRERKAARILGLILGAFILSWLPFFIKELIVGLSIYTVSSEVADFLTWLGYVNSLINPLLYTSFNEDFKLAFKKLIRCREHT

[14] = molecular target: h5-HT6 (Homo sapiens, UniProt P50406); assay: Competition radioligand binding; conditions: 0.97 nM [3H]LSD; mean ± S.E.M.
Sequence of h5-HT6 (P50406 whole entry): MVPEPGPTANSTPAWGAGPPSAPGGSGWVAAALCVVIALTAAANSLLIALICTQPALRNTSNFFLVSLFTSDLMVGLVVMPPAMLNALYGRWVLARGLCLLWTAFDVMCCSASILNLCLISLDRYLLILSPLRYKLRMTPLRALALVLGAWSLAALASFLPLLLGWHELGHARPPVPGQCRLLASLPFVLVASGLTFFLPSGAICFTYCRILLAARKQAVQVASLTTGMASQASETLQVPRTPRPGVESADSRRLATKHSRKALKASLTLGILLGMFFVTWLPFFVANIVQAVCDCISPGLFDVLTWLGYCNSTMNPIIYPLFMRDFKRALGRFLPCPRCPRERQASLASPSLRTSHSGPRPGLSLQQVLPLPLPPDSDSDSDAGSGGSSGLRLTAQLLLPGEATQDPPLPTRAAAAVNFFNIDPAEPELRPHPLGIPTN

[15] = system: mice; assay: Observation of visible adverse effects in mice; format: in vivo, mouse; conditions: i.p. doses of the body temperature study
[16] = molecular target: h5-HT1D (Homo sapiens, UniProt P28221); assay: Competition radioligand binding; conditions: 1.4 nM [3H]5-CT; mean ± S.E.M.
Sequence of h5-HT1D (P28221 whole entry): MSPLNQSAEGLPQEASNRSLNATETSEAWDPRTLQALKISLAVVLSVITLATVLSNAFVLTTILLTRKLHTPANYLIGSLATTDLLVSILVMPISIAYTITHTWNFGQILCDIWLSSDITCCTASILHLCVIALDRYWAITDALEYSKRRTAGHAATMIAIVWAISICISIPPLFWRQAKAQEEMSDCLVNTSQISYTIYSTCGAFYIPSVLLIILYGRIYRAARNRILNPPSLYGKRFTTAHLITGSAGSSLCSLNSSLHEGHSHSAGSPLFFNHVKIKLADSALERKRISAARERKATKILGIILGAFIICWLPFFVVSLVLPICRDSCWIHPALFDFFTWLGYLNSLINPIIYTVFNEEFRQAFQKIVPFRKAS

[17] = cited from earlier work
[18] = molecular target: hSERT (Homo sapiens, UniProt P31645); assay: Competition radioligand binding; conditions: 0.79 nM [3H]citalopram; mean ± S.E.M.
Sequence of hSERT (P31645 whole entry): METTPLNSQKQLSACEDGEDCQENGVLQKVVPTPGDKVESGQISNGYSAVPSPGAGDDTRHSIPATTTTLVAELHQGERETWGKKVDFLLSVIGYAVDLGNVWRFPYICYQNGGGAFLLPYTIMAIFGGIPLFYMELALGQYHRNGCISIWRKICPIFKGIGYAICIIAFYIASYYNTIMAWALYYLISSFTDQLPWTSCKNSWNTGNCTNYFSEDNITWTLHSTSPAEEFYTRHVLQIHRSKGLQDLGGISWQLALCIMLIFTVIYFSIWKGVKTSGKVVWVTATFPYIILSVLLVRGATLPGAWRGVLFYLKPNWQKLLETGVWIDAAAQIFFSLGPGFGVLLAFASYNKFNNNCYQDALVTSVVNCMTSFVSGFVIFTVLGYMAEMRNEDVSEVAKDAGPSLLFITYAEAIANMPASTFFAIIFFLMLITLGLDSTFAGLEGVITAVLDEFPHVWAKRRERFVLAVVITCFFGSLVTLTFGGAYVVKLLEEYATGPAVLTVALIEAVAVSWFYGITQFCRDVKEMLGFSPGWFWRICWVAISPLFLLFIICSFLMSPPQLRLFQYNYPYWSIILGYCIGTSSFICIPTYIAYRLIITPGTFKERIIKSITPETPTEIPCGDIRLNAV

[19] = system: 5-HT7 receptor; conditions: cited from earlier work
[20] = system: 5-HT7^−/− mice; assay: Body temperature regulation in 5-HT7-/- mice; format: in vivo, mouse
[21] = molecular target: rat cloned 5-HT7 receptors; conditions: cited from earlier work
[22] = 0.5 nM [3H]8-OH-DPAT, mean ± S.E.M.
[23] = 3, 10, and 30 mg/kg i.p., wild-type mice

Sequence of h5-HT1B (P28222 whole entry): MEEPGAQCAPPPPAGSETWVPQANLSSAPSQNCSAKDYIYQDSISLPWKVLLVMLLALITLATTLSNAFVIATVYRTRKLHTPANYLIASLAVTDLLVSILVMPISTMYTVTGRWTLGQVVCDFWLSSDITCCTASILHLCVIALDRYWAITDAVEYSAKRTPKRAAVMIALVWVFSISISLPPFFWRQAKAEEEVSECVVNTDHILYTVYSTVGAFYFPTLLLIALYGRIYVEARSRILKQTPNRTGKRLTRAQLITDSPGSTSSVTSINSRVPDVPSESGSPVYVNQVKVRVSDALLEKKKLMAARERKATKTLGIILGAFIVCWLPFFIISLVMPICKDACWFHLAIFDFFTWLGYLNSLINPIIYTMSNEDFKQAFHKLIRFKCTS

Structure (SMILES): CCCN(CCC)C1CCc2cccc(O)c2C1 (centres unmarked) [8-OH-DPAT, 8-hydroxy-N,N-dipropylaminotetraline]
- Ki [1]: 3.8 nM
- Ki [2]: 467 nM

Structure (SMILES): c1ccc(-c2ccccc2N2CCNCC2)cc1 [RA-7, 1-(2-diphenyl)piperazine]
- Ki [3]: 1020 ± 121 nM
- Ki [4]: 171 ± 14 nM
- metabolite in plasma and brain ([5]; 30 min after the lowest dose of LP-211, 5-HT7-/- and 5-HT7+/+ mice): undetectable
- Ki [6]: 1190 ± 288 nM
- effect on body temperature ([7]; 3 mg/kg i.p., genotype not given): slight but significant hyperthermic effect
- effect on body temperature ([7]; 10 mg/kg i.p., 5-HT7+/+ mice): induced hypothermia to small degree that reached significance for overall change
- Ki [8, 22]: 99 ± 22 nM
- selectivity for 5-HT7 over 5-HT1A ([8]; from Ki values): 71 fold
- Ki [9]: 76 ± 14 nM
- selectivity for 5-HT7 over 5-HT5A ([9]; from Ki values): 54 fold
- Ki [10]: 178 ± 19 nM
- Ki ([11]; 1.1 nM [3H]LSD, mean ± S.E.M.): 1.4 ± 0.2 nM
- Ki at human 5-HT7 lower than the corresponding value for the parent compound ([11]; RA-7 vs LP-211): approximately 10 fold
- selectivity for 5-HT7 over a range of 5-HT receptor subtypes and SERT ([11]; from Ki values): > 54 fold
- Ki [12]: 228 ± 34 nM
- Ki [13]: > 10000 nM
- Ki [14]: 596 ± 70 nM
- visible adverse effects apart from the hypothermia [15]: did not induce any visible adverse effects
- Ki [16]: 302 ± 39 nM
- mean metabolite-to-parent compound ratio in mouse brain, molar basis [17]: about 2
- Ki [18]: 439 ± 41 nM

Structure (SMILES): CC[C@@H](CO)NC(=O)[C@@H]1C=C2c3cccc4c3c(cn4C)C[C@H]2N(C)C1 [Methysergide, reference compound]
- Ki [8]: 38 nM

Structure (SMILES): CC1CCN(CC[C@H]2CCCN2S(=O)(=O)c2cccc(O)c2)CC1 [SB-269970, (2R)-1-[(3-hydroxyphenyl)sulfonyl]-2-[2-(4-methyl-1-piperidinyl)ethyl]pyrrolidine, reference compound]
- effect of the antagonist itself on body temperature ([7]; 10 mg/kg i.p., genotype not given): no effect on body temperature
- antagonism of the effect of LP-211 (30 mg/kg) on body temperature ([7]; antagonist 10 mg/kg i.p., 30 min prior to LP-211): blocked the effect of LP-211
- reversal of the LP-211 effect in guinea pig ileum [19]: reversed

Structure (SMILES): N#Cc1ccc(CNC(=O)CCCCCN2CCN(c3ccccc3-c3ccccc3)CC2)cc1 [LP-211, N-(4-cyanophenylmethyl)-4-(2-diphenyl)-1-piperazinehexanamide]
- Ki [3]: 215 ± 10 nM
- Ki [4]: 91 ± 9 nM
- effect on body temperature ([20]; 3 mg/kg i.p.): did not alter body temperature
- effect on body temperature ([20]; 10 mg/kg i.p.): but not in 5-HT7^−/− mice
- effect on body temperature ([20]; 30 mg/kg i.p.): significant, but less pronounced, effect on peak change
- Ki [6]: 626 ± 141 nM
- effect on body temperature ([7]; 3 mg/kg i.p., 5-HT7+/+ mice): did not alter body temperature
- effect on body temperature ([7]; 10 mg/kg i.p., 5-HT7+/+ mice): had a peak effect
- effect on body temperature ([7]; 30 mg/kg i.p., 5-HT7+/+ mice, peak change and overall change): significant effect
- effect on body temperature [7, 23]: dose-dependently reduced body temperature
- time of peak effect on body temperature after the injection [7, 23]: 15 to 30 min
- Ki [8, 22]: 379 ± 118 nM
- Ki [9]: 178 ± 26 nM
- Ki [10]: 67 ± 10 nM
- Ki [21]: 0.58 nM
- binding at 5-HT3 receptors [12]: did not significantly bind
- Ki [12]: > 10000 nM
- binding at 5-HT1E receptors [13]: did not significantly bind
- Ki [13]: > 10000 nM
- Ki [14]: 1570 ± 193 nM
- visible adverse effects apart from the hypothermia [15]: did not induce any visible adverse effects
- Ki [16]: 394 ± 74 nM
- Ki [18]: 812 ± 156 nM
